How the values were obtained:
HeLa = assay: Cytotoxicity against human HeLa cells assessed as cell viability after 48 hrs by MTT assay; type: functional, cell-based
Summary of the method: (§1)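 Cancer cell lines treated with compound for 48 h, and viability read by MTT assay. IC50 given as mean ± SD from at least three independent experiments.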

[1] = Cytotoxicity against human Bel7402 cells assessed as cell viability after 48 hrs by MTT assay; type: functional, cell-based; details: Bel-7402, 48 h; summary of the method: as §1
MCF7 [2] = assay: Cytotoxicity against human MCF7 cells assessed as cell viability after 48 hrs by MTT assay; type: functional, cell-based; details: MCF7, 48 h; summary of the method: as §1
[3] = Cytotoxicity against human HCT8 cells assessed as cell viability after 48 hrs by MTT assay; type: functional, cell-based; details: HCT-8, 48 h; summary of the method: as §1
A549 [4] = assay: Cytotoxicity against human A549 cells assessed as cell viability after 48 hrs by MTT assay; type: functional, cell-based; details: A549, 48 h; summary of the method: as §1
A2780 [5] = assay: Cytotoxicity against human A2780 cells assessed as cell viability after 48 hrs by MTT assay; type: functional, cell-based; details: A2780, 48 h; summary of the method: as §1
A549 [6] = assay: Antitumor activity against human A549 cells xenografted in BALB/c nude mouse assessed as tumor growth inhibition at 30 mg/kg, ip administered every other day for 1 month measured every other day post dose relative to vehicle-treated control; type: functional; details: read-out: TGI
MCF7 [7] = assay: Resistance index, ratio of IC50 for human MCF7/DX cells to IC50 for human MCF7 cells; type: functional
[8] = Cytotoxicity against human MCF7/DX cells assessed as growth inhibition after 48 hrs by MTT assay; type: functional, cell-based
Summary of the method: (§2)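 Drug-resistant lines were tested by a 48 h MTT viability assay. IC50 was derived from dose-response curves and reported as mean ± SE of at least three independent experiments.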

A2780 [9] = assay: Resistance index, ratio of IC50 for human A2780/TAX cells to IC50 for human A2780 cells; type: functional
[10] = Cytotoxicity against human A549/CDDP cells assessed as growth inhibition after 48 hrs by MTT assay; type: functional, cell-based; details: A549, 48 h; summary of the method: as §2
A549 [11] = assay: Resistance index, ratio of IC50 for human A549/CDDP cells to IC50 for human A549 cells; type: functional
HCT-8 = assay: Resistance index, ratio of IC50 for human HCT8/VCT cells to IC50 for human HCT8 cells; type: functional
[12] = Cytotoxicity against human HCT8/VCT cells assessed as growth inhibition after 48 hrs by MTT assay; type: functional, cell-based; summary of the method: as §2
[13] = Cytotoxicity against human A2780/TAX cells assessed as growth inhibition after 48 hrs by MTT assay; type: functional, cell-based; summary of the method: as §2
Tubulin = Tubulin (Sus scrofa, UniProt P02554+P02550); assay: Inhibition of porcine brain tubulin polymerization measured every 60 secs for 60 mins by DAPI staining-based fluorescence assay

| IC50 (Tubulin) [nM] | SMILES | IC50 (HeLa) [nM] | IC50 [1] [nM] | IC50 (MCF7 [2]) [nM] | IC50 [3] [nM] | IC50 (A549 [4]) [nM] | IC50 (A2780 [5]) [nM] | inhibition in vivo at 30 mg/kg (A549 [6]) [%] | Ratio IC50 (MCF7 [7]) | IC50 [8] [nM] | Ratio IC50 (A2780 [9]) | IC50 [10] [nM] | Ratio IC50 (A549 [11]) | Ratio IC50 (HCT-8) | IC50 [12] [nM] | IC50 [13] [nM] |
| --- | --- | --- | --- | --- | --- | --- | --- | --- | --- | --- | --- | --- | --- | --- | --- | --- |
|  | COc1ccc2c(c1)c(/C=C(\C)C(=O)c1cc(OC)c(OC)c(OC)c1)cn2C | 235 | 356 | 548 | 726 | 331 | 427 |  |  |  |  |  |  |  |  |  |
|  | CCCn1cc(/C=C(\C)C(=O)c2cc(OC)c(OC)c(OC)c2)c2ccc(OC)cc21 | 531 | 614 | 497 | 679 | 514 | 597 |  |  |  |  |  |  |  |  |  |
|  | COc1cc(C(=O)/C=C/c2cccc3[nH]ccc23)cc(OC)c1OC | 38 | 63 | 50 | 57 | 36 | 41 |  |  |  |  |  |  |  |  |  |
|  | COc1ccc2c(/C=C/C(=O)c3cc(OC)c(OC)c(OC)c3)c[nH]c2c1 | 261 | 351 | 246 | 274 | 224 | 118 |  |  |  |  |  |  |  |  |  |
|  | COc1ccc(/C=C\c2cc(OC)c(OC)c(OC)c2)cc1OP(=O)(O)O [FOSBRETABULIN] |  |  |  |  |  |  | 52.2 |  |  |  |  |  |  |  |  |
|  | COc1cc(C(=O)/C=C/c2cccc3c2ccn3C)cc(OC)c1OC | 31 | 32 | 38 | 41 | 30 | 23 |  |  |  |  |  |  |  |  |  |
|  | COc1cccc2c1C(=O)c1c(O)c3c(c(O)c1C2=O)C[C@@](O)(C(=O)CO)C[C@@H]3O[C@H]1C[C@H](N)[C@H](O)[C@H](C)O1 [DOXORUBICIN] |  |  |  | 1170 | 2170 | 980 |  | 49.4 | 50400 | 3.35 | 3140 | 1.44 | 1.29 | 1510 | 3290 |
|  | COc1cc(C(=O)/C=C/c2ccc3[nH]ccc3c2)cc(OC)c1OC | 22 | 34 | 28 | 34 | 33 | 28 |  |  |  |  |  |  |  |  |  |
|  | CC(=O)O[C@H]1C(=O)[C@@]2(C)[C@H]([C@H](OC(=O)c3ccccc3)[C@]3(O)C[C@H](OC(=O)[C@H](O)[C@@H](NC(=O)c4ccccc4)c4ccccc4)C(C)=C1C3(C)C)[C@]1(OC(C)=O)CO[C@@H]1C[C@@H]2O [PACLITAXEL] |  |  |  | 19 |  | 5 |  |  | 135 |  | 23 |  |  | 125 | 5680 |
|  | COc1ccc2c(/C=C(\C)C(=O)c3cc(OC)c(OC)c(OC)c3)cn(C)c2c1 | 31 | 28 | 42 | 61 | 41 | 34 |  |  |  |  |  |  |  |  |  |
|  | COc1cc(C(=O)/C=C/c2cn(C)c3cccc(OC)c23)cc(OC)c1OC | > 1000 | > 1000 | > 1000 | > 1000 | > 1000 | > 1000 |  |  |  |  |  |  |  |  |  |
|  | COc1ccc2c(c1)c(/C=C/C(=O)c1ccc(OC)c3c1OC(C)(C)C=C3)cn2C | 415 | 389 | 567 | 675 | 452 | 497 |  |  |  |  |  |  |  |  |  |
|  | COc1ccc2c(/C=C(\C)C(=O)c3cc(OC)c(OC)c(OC)c3)cn(CCO)c2c1 | 35 | 21 | 14 | 20 | 25 | 31 |  |  |  |  |  |  |  |  |  |
|  | COc1cc(C(=O)/C=C/c2ccc3c(ccn3C)c2)cc(OC)c1OC | 57 | 77 | 61 | 67 | 53 | 45 |  |  |  |  |  |  |  |  |  |
|  | COc1ccc2c(/C=C/C(=O)c3ccc(OC)c4c3OC(C)(C)C=C4)cn(C)c2c1 | 93 | 97 | 45 | 87 | 58 | 61 |  |  |  |  |  |  |  |  |  |
| 4390 | COc1ccc2c(/C=C/C(=O)c3ccc(OC)c4c3OC(C)(C)C=C4)c[nH]c2c1 | 49 | 78 | 56 | 77 | 55 | 41 |  |  |  |  |  |  |  |  |  |

| IC50 (Tubulin) [nM] | SMILES | IC50 (HeLa) [nM] | IC50 [1] [nM] | IC50 (MCF7 [2]) [nM] | IC50 [3] [nM] | IC50 (A549 [4]) [nM] | IC50 (A2780 [5]) [nM] | inhibition in vivo at 30 mg/kg (A549 [6]) [%] | Ratio IC50 (MCF7 [7]) | IC50 [8] [nM] | Ratio IC50 (A2780 [9]) | IC50 [10] [nM] | Ratio IC50 (A549 [11]) | Ratio IC50 (HCT-8) | IC50 [12] [nM] | IC50 [13] [nM] |
| --- | --- | --- | --- | --- | --- | --- | --- | --- | --- | --- | --- | --- | --- | --- | --- | --- |
|  | C=Cn1cc(/C=C(\C)C(=O)c2cc(OC)c(OC)c(OC)c2)c2ccc(OC)cc21 | 67 | 91 | 64 | 79 | 89 | 49 |  |  |  |  |  |  |  |  |  |
|  | COc1cc2c(c(OC)c1OC)C/C(=C\c1cccc3[nH]ccc13)C2=O | 27 | 35 | 47 | 38 | 26 | 35 |  |  |  |  |  |  |  |  |  |
|  | COc1cc(C(=O)/C(C)=C/c2cn(C)c3cccc(OC)c23)cc(OC)c1OC | > 1000 | > 1000 | > 1000 | > 1000 | > 1000 | > 1000 |  |  |  |  |  |  |  |  |  |
|  | COc1ccc(C(=O)/C=C/c2cn(C)c3cccc(OC)c23)c2c1C=CC(C)(C)O2 | > 1000 | > 1000 | > 1000 | > 1000 | > 1000 | > 1000 |  |  |  |  |  |  |  |  |  |
|  | COc1cc(C(=O)/C=C/c2c[nH]c3cccc(OC)c23)cc(OC)c1OC | > 1000 | > 1000 | > 1000 | > 1000 | > 1000 | > 1000 |  |  |  |  |  |  |  |  |  |
| 5060 | COc1ccc2[nH]cc(/C=C(\C)C(=O)c3cc(OC)c(OC)c(OC)c3)c2c1 | 78 | 96 | 33 | 48 | 74 | 32 |  |  |  |  |  |  |  |  |  |
|  | COc1ccc2c(c1)c(/C=C/C(=O)c1cc(OC)c(OC)c(OC)c1)cn2C | 531 | 256 | 231 | 315 | 164 | 283 |  |  |  |  |  |  |  |  |  |
|  | COc1ccc2[nH]cc(/C=C/C(=O)c3cc(OC)c(OC)c(OC)c3)c2c1 | > 1000 | > 1000 | > 1000 | > 1000 | > 1000 | > 1000 |  |  |  |  |  |  |  |  |  |
|  | CC[C@]1(O)C[C@H]2CN(CCc3c([nH]c4ccccc34)[C@@](C(=O)OC)(c3cc4c(cc3OC)N(C=O)[C@H]3[C@@](O)(C(=O)OC)[C@H](OC(C)=O)[C@]5(CC)C=CCN6CC[C@]43[C@@H]65)C2)C1 [VINCRISTINE] |  |  | 98 | 350 | 61 | 26 |  | 12.9 | 1260 | 6.46 | 561 | 9.2 | 22.5 | 7860 | 168 |
|  | COc1ccc2[nH]cc(/C=C/C(=O)c3ccc(OC)c4c3OC(C)(C)C=C4)c2c1 | 327 | 456 | 782 | 557 | 272 | 398 |  |  |  |  |  |  |  |  |  |
| 3590 | COc1ccc2c(/C=C(\C)C(=O)c3cc(OC)c(OC)c(OC)c3)cn(CO)c2c1 | 13 | 9 | 19 | 17 | 8 | 21 |  |  |  |  |  |  |  |  |  |
|  | COc1ccc2c(/C=C(\C)C(=O)c3cc(OC)c(OC)c(OC)c3)cn(CCBr)c2c1 | 146 | 259 | 389 | 169 | 126 | 274 |  |  |  |  |  |  |  |  |  |
| 3480 | COc1ccc2c(/C=C/C(=O)c3cc(OC)c(OC)c(OC)c3)cn(C)c2c1 | 62 | 61 | 87 | 47 | 23 | 25 |  |  |  |  |  |  |  |  |  |
|  | COc1cc(C(=O)/C(C)=C/c2c[nH]c3cccc(OC)c23)cc(OC)c1OC | > 1000 | > 1000 | > 1000 | > 1000 | > 1000 | > 1000 |  |  |  |  |  |  |  |  |  |
|  | CCn1cc(/C=C(\C)C(=O)c2cc(OC)c(OC)c(OC)c2)c2ccc(OC)cc21 | 65 | 15 | 32 | 56 | 39 | 21 |  |  |  |  |  |  |  |  |  |
|  | COc1ccc(C(=O)/C=C/c2c[nH]c3cccc(OC)c23)c2c1C=CC(C)(C)O2 | > 1000 | > 1000 | > 1000 | > 1000 | > 1000 | > 1000 |  |  |  |  |  |  |  |  |  |

Reference: ChEMBL document CHEMBL3817728, “Synthesis, Evaluation, and Mechanism Study of Novel Indole-Chalcone Derivatives Exerting Effective Antitumor Activity Through Microtubule Destabilization in Vitro and in Vivo” (J Med Chem, 2016)
